Here are results for 29 molecules from ChEMBL document CHEMBL1759908, “Design, synthesis and potential 6 Hz psychomotor seizure test activity of some novel 2-(substituted)-3-{[substituted]amino}quinazolin-4(3H)-one” (Eur J Med Chem, 2011).

Activity calls are given as the source filed them.

A short description of data set [1]: Lipophilicity, log P of the compound in octanol-phosphate buffer. In kind it is physicochemical. The method, boiled down:
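Experimental log P was measured by octanol-phosphate buffer partition. The mixture stood 24 h at room temperature and was then equilibrated 6 h in a separating funnel. Phases were separated and membrane-filtered, and drug in the aqueous phase was quantified by UV spectroscopy.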

Data set [2] relates to Mus musculus. The experiment in a line: Anticonvulsant activity in CF1 mouse at 30 to 300 mg/kg, ip by maximal electroshock test. In kind it is functional, organism-based. The method, boiled down:
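Male CF-1 mice (18-25 g) were dosed i.p. at 30, 100 and 300 mg/kg (0.5% methylcellulose suspension). Maximal electroshock protection and neurotoxicity were assessed 30 min and 4 h after administration.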
(The maximal electroshock test induces tonic seizures with an electrical stimulus.)

Data set [3] deals with Mus musculus. The experiment in a line: Anticonvulsant activity in CF1 mouse at 30 to 300 mg/kg, sc after 30 mins by subcutaneous metrazole seizure threshold test. In kind it is functional, organism-based.
In data set [4] the test system is Mus musculus. The experiment in a line: Neurotoxicity in CF1 mouse assessed as minimal motor impairment at 100 mg/kg, ip after 1 min by rotarod test. In kind it is toxicity, organism-based. Conditions: in vivo. Also noted: dose 100 mg/kg, route intraperitoneal. The essentials:
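Neurotoxicity was scored as minimal motor impairment on the rotarod. Male CF-1 mice (18-25 g) received 100 mg/kg i.p. as a 0.5% methylcellulose suspension. Results are given as number toxic over number tested.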
For orientation: The rotarod test checks motor coordination on a turning rod.

The subject of data set [5] is Mus musculus. The experiment in a line: Anticonvulsant activity in CF1 mouse assessed as protection against 32 mA-current- for 3 secs induced seizure at 100 mg/kg, ip after 0.25 hr by 6Hz psychomotor seizure test. In kind it is functional. The method, boiled down: (§1)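 Male CF-1 mice (18-25 g) received 100 mg/kg i.p. as a suspension in 0.5% methylcellulose. At 0.25, 0.5, 1.0, 2.0 and 4.0 h, four mice per time point were stimulated through corneal electrodes (32 mA, 3 s, 6 Hz). Mice without psychomotor seizure behaviour were counted as protected. Results are reported as number protected over number tested.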

In data set [6] the test system is Mus musculus. The experiment in a line: Anticonvulsant activity in CF1 mouse assessed as protection against 32 mA-current- for 3 secs induced seizure at 100 mg/kg, ip after 1 hr by 6Hz psychomotor seizure test. Format: functional. The essentials: as §1
Data set [7] deals with Mus musculus. Briefly: Anticonvulsant activity in CF1 mouse assessed as protection against 32 mA-current- for 3 secs induced seizure at 100 mg/kg, ip after 2 hrs by 6Hz psychomotor seizure test. Format: functional. The essentials: as §1
Data set [8] relates to Mus musculus. Briefly: Anticonvulsant activity in CF1 mouse assessed as protection against 32 mA-current- for 3 secs induced seizure at 100 mg/kg, ip after 4 hrs by 6Hz psychomotor seizure test. In kind it is functional, organism-based. Also noted: dose 100 mg/kg. The method, boiled down: as §1
Data set [9] relates to Mus musculus. Briefly: Anticonvulsant activity in CF1 mouse assessed as protection against 32 mA-current- for 3 secs induced seizure at 100 mg/kg, ip after 0.5 hr by 6Hz psychomotor seizure test. In kind it is functional. The essentials: as §1

In general, logP refers to a log measure of how a compound divides between an organic and an aqueous phase. A high value points to higher lipophilicity.

`Cc1ccc(Oc2ccc(/C=N/n3c(-c4ccccc4)nc4ccccc4c3=O)cc2)cc1`: in [1], the logP is 6.29. Besides, the result in the data set with Mus musculus [2] and in the data set on Mus musculus [3] was inactive.
Regarding `Cc1cc(Oc2ccc(/C=N/n3c(C)nc4ccccc4c3=O)cc2)ccc1Cl`, the logP in data set [1] was found to be 4.41. Besides, the Activity result in the data set on Mus musculus [4] is “Non-toxic”; with Mus musculus [5] (route intraperitoneal) it was 50%; in the data set on Mus musculus [6] (route intraperitoneal) it was 25%; in the data set with Mus musculus [9] (route intraperitoneal), 50%. Besides, the outcome in the data set with Mus musculus [7] and in the data set on Mus musculus [8] was inactive.
Take `CCCc1nc2ccccc2c(=O)n1/N=C/c1ccc(Oc2ccc(Cl)cc2)cc1`: the logP in data set [1] was 5.78. Also, the Activity result in the data set on Mus musculus [4] was “Non-toxic”; in the data set on Mus musculus [5] (route intraperitoneal), 50%. Also, the result in the data set with Mus musculus [6], with Mus musculus [7], with Mus musculus [8] and with Mus musculus [9] was inactive.
`O=c1c2ccccc2nc(-c2ccccc2)n1/N=C/c1ccc(Oc2ccc(Cl)cc2)cc1`: the logP in [1] is 6.38. Besides, the outcome in the data set on Mus musculus [2] and with Mus musculus [3] was inactive.
In data set [1], `O=c1c2ccccc2nc(-c2ccccc2)n1/N=C/c1ccc(Oc2ccc(Br)cc2)cc1` came in with a log partition coefficient (logP) of 6.39.
`CCCc1nc2ccccc2c(=O)n1/N=C1/C(=O)Nc2ccccc21`: the log partition coefficient (logP) in data set [1] stood at 3.23. For the same molecule, the Activity entry is recorded as “Non-toxic” in the data set on Mus musculus [4]; 75% with Mus musculus [5] (route intraperitoneal); 50% in the data set with Mus musculus [6] (route intraperitoneal); 25% in the data set with Mus musculus [7] (route intraperitoneal); 50% in the data set on Mus musculus [9] (route intraperitoneal). The outcome in the data set with Mus musculus [8] was inactive.
In [1], `O=c1c2ccccc2nc(-c2ccccc2)n1/N=C/c1ccc(Oc2ccc3c(c2)OCO3)cc1` had a log partition coefficient (logP) of 6.01. Further, the Activity entry with Mus musculus [4] is reported as “Non-toxic”. Moreover, the result with Mus musculus [6], with Mus musculus [7], in the data set with Mus musculus [8] and in the data set with Mus musculus [9] was inactive.
For the molecule `O=C1Nc2ccccc2/C1=N\n1c(-c2ccccc2)nc2ccccc2c1=O`, the lipophilicity (logP) in data set [1] worked out at 4.03. For the same molecule, the result with Mus musculus [2] and in the data set with Mus musculus [3] was inactive.
The molecule `Cc1nc2ccccc2c(=O)n1/N=C/c1ccc(Oc2ccc(Br)cc2)cc1` yielded a logP in data set [1] of 4.64. Also, the Activity result is “Non-toxic” in the data set on Mus musculus [4] and 50% in the data set with Mus musculus [9] (route intraperitoneal). The result with Mus musculus [5] and in the data set on Mus musculus [8] was inactive.
In the case of `CCCc1nc2ccccc2c(=O)n1/N=C/c1ccc(Oc2ccc(C)cc2)cc1`, the lipophilicity (logP) in [1] is 5.45. The Activity result in the data set with Mus musculus [4] is listed as “Non-toxic”; with Mus musculus [9] (route intraperitoneal), 50%. Also, the outcome in the data set with Mus musculus [5], with Mus musculus [6], in the data set on Mus musculus [7] and in the data set with Mus musculus [8] was inactive.
`O=c1c2ccccc2nc(-c2ccccc2)n1/N=C/c1ccc(Oc2ccc(F)cc2)cc1`: the lipophilicity (logP) in [1] was found to be 6.21. Besides, the Activity result with Mus musculus [4] was “Non-toxic”; in the data set on Mus musculus [6] (route intraperitoneal) it was 25%. In addition, the outcome with Mus musculus [7] and in the data set with Mus musculus [8] was inactive.
Molecule `CCCc1nc2ccccc2c(=O)n1/N=C/c1ccc(Oc2ccc(Cl)c(C)c2)cc1` displayed a logP in data set [1] of 6.02. Further, the figures for the Activity entry with Mus musculus [4] and in the data set with Mus musculus [5] (route intraperitoneal) were “Non-toxic” and 50%, respectively. Besides, the result with Mus musculus [8] was inactive.
`Cc1nc2ccccc2c(=O)n1/N=C/c1ccc(Oc2ccc([N+](=O)[O-])cc2)cc1` yielded a logP in data set [1] of 4.01. Also, the Activity result in the data set with Mus musculus [4] is given as “Non-toxic”. The result with Mus musculus [8] was inactive.
As for `Cc1nc2ccccc2c(=O)n1/N=C1/C(=O)Nc2ccccc21`, the log partition coefficient (logP) in data set [1] was 2.23. For the same molecule, the Activity entry with Mus musculus [4] is on record as “Non-toxic”. Besides, the result with Mus musculus [5], in the data set on Mus musculus [6], in the data set with Mus musculus [7] and in the data set on Mus musculus [8] was inactive.
In turn, `CCCc1nc2ccccc2c(=O)n1/N=C/c1ccc(Oc2ccc(F)cc2)cc1` returned a logP in [1] of 5.22. Besides, the Activity result with Mus musculus [4] was “Non-toxic”. The result with Mus musculus [6], in the data set with Mus musculus [7], in the data set with Mus musculus [8] and in the data set with Mus musculus [9] was inactive.
The molecule `Cc1nc2ccccc2c(=O)n1/N=C/c1ccc(Oc2ccc3c(c2)OCO3)cc1` returned a logP in [1] of 4.01. In the data set on Mus musculus [4], the Activity entry is given as “Non-toxic”. Also, the outcome in the data set with Mus musculus [5], with Mus musculus [6], in the data set on Mus musculus [7] and with Mus musculus [8] was inactive.
Consider `O=c1c2ccccc2nc(-c2ccccc2)n1/N=C/c1ccc(Oc2ccc([N+](=O)[O-])cc2)cc1`, for which the logP in [1] turned out to be 6.12. The result with Mus musculus [2] and in the data set with Mus musculus [3] was inactive.
In [1], `Cc1nc2ccccc2c(=O)n1/N=C/c1ccc(Oc2ccc(F)cc2)cc1` gave a lipophilicity (logP) of 4.21. Also, the Activity entry in the data set on Mus musculus [4] was “Non-toxic”; with Mus musculus [6] (route intraperitoneal) it was 50%. The outcome in the data set on Mus musculus [5] and with Mus musculus [8] was inactive.
On to `CCCc1nc2ccccc2c(=O)n1/N=C/c1ccc(Oc2ccc(Br)cc2)cc1`, for which, in [1], the log partition coefficient (logP) worked out at 5.88. Moreover, the Activity entry with Mus musculus [4] is listed as “Non-toxic”; with Mus musculus [5] (route intraperitoneal), 50%; in the data set with Mus musculus [6] (route intraperitoneal), 50%; in the data set on Mus musculus [9] (route intraperitoneal), 25%. In addition, the outcome with Mus musculus [7] and with Mus musculus [8] was inactive.
Take `Cc1ccc(Oc2ccc(/C=N/n3c(C)nc4ccccc4c3=O)cc2)cc1`: in [1], the logP was found to be 4.32. In addition, the Activity entry in the data set on Mus musculus [4] was “Non-toxic”; with Mus musculus [5] (route intraperitoneal), 50%; in the data set with Mus musculus [7] (route intraperitoneal) it was 25%; with Mus musculus [9] (route intraperitoneal) it was 75%. Besides, the result in the data set on Mus musculus [8] was inactive.
`O=c1c2ccccc2nc(-c2ccccc2)n1/N=C/c1ccc(Oc2ccc3ccccc3c2)cc1` displayed a logP in data set [1] of 6.53. The result in the data set on Mus musculus [2] and in the data set on Mus musculus [3] was inactive.
For `Cc1nc2ccccc2c(=O)n1/N=C/c1ccc(Oc2ccccc2)cc1`, the logP in [1] came to 4.01. Further, the Activity result in the data set with Mus musculus [4] is “Non-toxic”. For the same molecule, the outcome in the data set with Mus musculus [5], with Mus musculus [6], with Mus musculus [7] and in the data set with Mus musculus [8] was inactive.
The molecule `Cc1nc2ccccc2c(=O)n1/N=C/c1ccc(Oc2ccc3ccccc3c2)cc1` registered a log partition coefficient (logP) in data set [1] of 5.22. The Activity result is “Non-toxic” with Mus musculus [4] and 50% with Mus musculus [9] (route intraperitoneal). Besides, the result in the data set with Mus musculus [5], with Mus musculus [6], with Mus musculus [7] and in the data set on Mus musculus [8] was inactive.
Take `CCCc1nc2ccccc2c(=O)n1/N=C/c1ccc(Oc2ccc([N+](=O)[O-])cc2)cc1`: the log partition coefficient (logP) in data set [1] came to 5.18. Moreover, the Activity entry in the data set with Mus musculus [4] is listed as “Non-toxic”. In addition, the result in the data set on Mus musculus [7], in the data set on Mus musculus [8] and in the data set with Mus musculus [9] was inactive.
`CCCc1nc2ccccc2c(=O)n1/N=C/c1ccc(Oc2ccc3c(c2)OCO3)cc1`: in [1], the logP came to 4.82.
In data set [1], `O=c1c2ccccc2nc(-c2ccccc2)n1/N=C/c1ccc(Oc2ccccc2)cc1` gave a logP of 6.13. The outcome in the data set with Mus musculus [2] and with Mus musculus [3] was inactive.
For `CCCc1nc2ccccc2c(=O)n1/N=C/c1ccc(Oc2ccc3ccccc3c2)cc1`, the logP in [1] amounted to 6.12. Further, the Activity entry is listed as “Non-toxic” in the data set on Mus musculus [4], 50% in the data set with Mus musculus [5] (route intraperitoneal), 25% in the data set on Mus musculus [6] (route intraperitoneal) and 50% in the data set with Mus musculus [9] (route intraperitoneal). Further, the result with Mus musculus [7] and in the data set with Mus musculus [8] was inactive.
For `CCCc1nc2ccccc2c(=O)n1/N=C/c1ccc(Oc2ccccc2)cc1`, the log partition coefficient (logP) in data set [1] worked out at 5.2. For the same molecule, the Activity result in the data set with Mus musculus [4] was “Non-toxic”. In addition, the result in the data set on Mus musculus [5], in the data set on Mus musculus [7] and with Mus musculus [8] was inactive.
As for `Cc1nc2ccccc2c(=O)n1/N=C/c1ccc(Oc2ccc(Cl)cc2)cc1`, the logP in data set [1] is 4.6.
